In ChEMBL document CHEMBL1138042, “2-[(4-phenylpiperazin-1-yl)methyl]imidazo(di)azines as selective D4-ligands. Induction of penile erection by 2-[4-(2-methoxyphenyl)piperazin-1-ylmethyl]imidazo[1,2-a]pyridine (PIP3EA), a potent and selective D4 partial agonist” (J Med Chem, 2006):

Tests used:
[1] = target: D(1A) dopamine receptor (Sus scrofa, UniProt P50130); experiment: Displacement of [3H][…] from dopamine receptor D1 in porcine striatal membrane; format: cell membranes, Striatum
[2] = target: T1, D(2) dopamine receptor (Homo sapiens, UniProt P14416); experiment: Displacement of [3H]spiperone from human dopamine receptor D2(long) in CHO cell membrane; format: cell membranes
T1 sequence (P14416 whole entry): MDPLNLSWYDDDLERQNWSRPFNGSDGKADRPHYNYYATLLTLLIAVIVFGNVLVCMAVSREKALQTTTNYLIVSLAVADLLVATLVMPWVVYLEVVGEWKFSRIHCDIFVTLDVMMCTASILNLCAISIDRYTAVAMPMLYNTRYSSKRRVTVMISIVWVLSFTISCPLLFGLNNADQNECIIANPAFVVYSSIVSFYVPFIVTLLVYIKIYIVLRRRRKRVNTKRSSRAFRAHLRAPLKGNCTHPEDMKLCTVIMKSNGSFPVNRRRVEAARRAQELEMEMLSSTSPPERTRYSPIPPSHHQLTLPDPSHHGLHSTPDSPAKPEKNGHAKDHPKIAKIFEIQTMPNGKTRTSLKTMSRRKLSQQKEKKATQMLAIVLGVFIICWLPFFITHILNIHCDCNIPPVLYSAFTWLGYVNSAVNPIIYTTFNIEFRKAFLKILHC

[3] = target: T1, D(2) dopamine receptor; experiment: Displacement of [3H]spiperone from human dopamine receptor D2(short) in CHO cell membrane; format: cell membranes
[4] = target: D(3) dopamine receptor (Homo sapiens, UniProt P35462); experiment: Displacement of [3H]spiperone from human dopamine receptor D3 in CHO cell membrane; format: cell membranes
D(3) dopamine receptor, sequence (P35462 whole entry): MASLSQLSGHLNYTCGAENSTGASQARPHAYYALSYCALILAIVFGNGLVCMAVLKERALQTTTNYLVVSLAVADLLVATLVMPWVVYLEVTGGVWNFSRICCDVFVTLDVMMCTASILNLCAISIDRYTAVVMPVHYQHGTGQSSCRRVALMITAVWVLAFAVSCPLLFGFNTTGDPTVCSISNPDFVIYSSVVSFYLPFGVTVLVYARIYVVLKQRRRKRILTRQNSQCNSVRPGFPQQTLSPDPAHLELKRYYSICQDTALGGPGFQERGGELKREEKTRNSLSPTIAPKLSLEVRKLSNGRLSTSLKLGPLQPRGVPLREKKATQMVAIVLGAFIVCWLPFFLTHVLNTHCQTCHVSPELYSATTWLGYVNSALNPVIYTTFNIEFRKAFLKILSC

[5] = target: T2, D(4) dopamine receptor (Homo sapiens, UniProt P21917); experiment: Displacement of [3H]spiperone from human dopamine receptor D4.4 in CHO cell membrane; format: cell membranes
T2 sequence (P21917 whole entry): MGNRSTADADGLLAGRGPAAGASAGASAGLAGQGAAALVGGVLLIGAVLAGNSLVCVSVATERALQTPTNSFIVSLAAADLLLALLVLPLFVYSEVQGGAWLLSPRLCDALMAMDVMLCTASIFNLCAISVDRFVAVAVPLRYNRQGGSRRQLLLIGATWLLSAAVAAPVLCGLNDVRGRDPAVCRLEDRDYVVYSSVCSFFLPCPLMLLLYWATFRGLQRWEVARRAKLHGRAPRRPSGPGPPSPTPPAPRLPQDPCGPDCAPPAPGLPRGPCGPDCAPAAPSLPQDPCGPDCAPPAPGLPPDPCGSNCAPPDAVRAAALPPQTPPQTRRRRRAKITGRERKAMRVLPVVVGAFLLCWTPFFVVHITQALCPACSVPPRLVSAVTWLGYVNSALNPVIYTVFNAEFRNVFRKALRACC

[6] = target: T3, D(4) dopamine receptor (Homo sapiens) (UniProt P21917); experiment: Intrinsic activity at human D4.2 receptor assessed as [3H]thymidine incorporation in CHO 10001 cells relative to quinpirole by mitogenesis assay; format: functional, cell-based
T3 sequence (whole entry): T2 sequence (P21917 whole entry)
Method in brief: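 CHO10001 cells expressing human D4.2 were seeded at 5000 cells/well, grown 72 h in serum medium, then switched to serum-free medium. Compound was applied for 20 h at 8 concentrations (0.01-10 000 nM) in hexaduplicate. [³H]thymidine (0.02 µCi/well) was added for 2 h and incorporation counted.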

[7] = target: T2, D(4) dopamine receptor; experiment: Activity at human D4.2 receptor assessed as [3H]thymidine incorporation in CHO 10001 cells by mitogenesis assay; format: functional, cell-based
[8] = target: 5-hydroxytryptamine receptor 2A (Sus scrofa, UniProt P50129); experiment: Displacement of [3H]ketanserin from 5HT2 receptor in porcine cortical membrane; format: cell membranes
5-hydroxytryptamine receptor 2A, sequence (P50129 whole entry): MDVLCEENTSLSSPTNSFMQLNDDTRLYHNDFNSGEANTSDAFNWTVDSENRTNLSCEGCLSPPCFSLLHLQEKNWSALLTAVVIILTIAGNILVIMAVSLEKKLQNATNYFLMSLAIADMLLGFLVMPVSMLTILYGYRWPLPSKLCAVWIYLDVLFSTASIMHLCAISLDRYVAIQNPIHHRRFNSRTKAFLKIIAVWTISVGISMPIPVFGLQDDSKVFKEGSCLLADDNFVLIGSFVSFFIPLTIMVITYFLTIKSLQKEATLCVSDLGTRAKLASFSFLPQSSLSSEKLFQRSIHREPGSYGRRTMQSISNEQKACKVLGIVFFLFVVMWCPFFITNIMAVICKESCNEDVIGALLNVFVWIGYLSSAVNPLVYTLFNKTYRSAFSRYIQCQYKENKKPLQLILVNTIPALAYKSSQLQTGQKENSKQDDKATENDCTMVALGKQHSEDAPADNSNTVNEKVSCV

[9] = target: T2, D(4) dopamine receptor; experiment: Activity at human D4.4 receptor expressed in CHOK1 cells assessed as stimulation of [35S]GTP-gammaS binding; format: functional, cell-based, CHO-K1
[10] = target: T3, D(4) dopamine receptor (Homo sapiens); experiment: Intrinsic activity at human D4.4 receptor expressed in CHOK1 cells assessed as stimulation of [35S]GTP-gammaS binding relative to quinpirole; format: functional, cell-based; settings: CHO-K1
Method in brief: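 Membranes from CHO cells stably expressing human D4.4 (Bmax 2.25 pmol/mg protein) in HEPES buffer pH 7.4 with 1 µM GDP at 37 °C. Test agent given at eight concentrations (0.01–10 000 nM) in hexaduplicate for 30 min, then 0.1 nM [35S]GTPγS for a further 30 min. Bound label filtered and counted.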

[11] = target: T4, Dopamine receptors; D2 & D4 (Homo sapiens) (UniProt P14416+P21917); experiment: Selectivity for human dopamine D4.4 receptor over dopamine D2(short) receptor; format: protein assay
T4 sequence (P14416 whole entry, looked up, one chain of several): as the sequence (P14416 whole entry) above

[12] = target: T4, Dopamine receptors; D2 & D4 (Homo sapiens); experiment: Selectivity for human dopamine D4.4 receptor over dopamine D2(long) receptor; format: protein assay
[13] = tested on: Rattus norvegicus; experiment: Penile erection in Sprague-Dawley rat at 5 ug/kg, sc; format: functional
Method in brief: (§1)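 Male Sprague-Dawley rats (225-250 g) were dosed s.c. (0.2 mL/rat) or i.c.v. (10 µL/rat, via a stereotaxic guide cannula implanted under chloral hydrate 3 days earlier). Vehicle was ethanol diluted in water to 0.3%. Rats were acclimated 30 min in individual cages, then observed 60 min after injection. Erections were scored as penis emerging from the sheath. Means ± SEM, 6 rats/group; cannula placement was checked histologically.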

[14] = tested on: Rattus norvegicus; experiment: Penile erection in Sprague-Dawley rat at 0.5 ug/kg, icv; format: functional; settings: in the assay text read “0.5 ug/rat” for “0.5 ug/kg”; method in brief: as §1
[15] = tested on: Rattus norvegicus; experiment: Penile erection in Sprague-Dawley rat at 20 ug/kg, sc; format: functional; method in brief: as §1
[16] = tested on: Rattus norvegicus; experiment: Penile erection in Sprague-Dawley rat at 1 ug, icv; format: functional; method in brief: as §1
[17] = Selectivity for human dopamine D4.4 receptor over adrenergic alpha-1 receptor
[18] = target: Dopamine receptors; D3 & D4 (Homo sapiens) (UniProt P35462+P21917); experiment: Selectivity for human dopamine D4.4 receptor over dopamine D3 receptor; format: protein assay
Dopamine receptors; D3 & D4 (Homo sapiens), sequence (P35462 whole entry, looked up, one chain of several): as the sequence (P35462 whole entry) above

[19] = Selectivity for human dopamine D4.4 receptor over porcine dopamine D1 receptor
[20] = target: Adrenergic receptor alpha-1 (Sus scrofa); experiment: Displacement of [3H]prazosin from porcine Adrenergic alpha-1 receptor in porcine brain

D(1A) dopamine receptor, sequence (P50130 whole entry): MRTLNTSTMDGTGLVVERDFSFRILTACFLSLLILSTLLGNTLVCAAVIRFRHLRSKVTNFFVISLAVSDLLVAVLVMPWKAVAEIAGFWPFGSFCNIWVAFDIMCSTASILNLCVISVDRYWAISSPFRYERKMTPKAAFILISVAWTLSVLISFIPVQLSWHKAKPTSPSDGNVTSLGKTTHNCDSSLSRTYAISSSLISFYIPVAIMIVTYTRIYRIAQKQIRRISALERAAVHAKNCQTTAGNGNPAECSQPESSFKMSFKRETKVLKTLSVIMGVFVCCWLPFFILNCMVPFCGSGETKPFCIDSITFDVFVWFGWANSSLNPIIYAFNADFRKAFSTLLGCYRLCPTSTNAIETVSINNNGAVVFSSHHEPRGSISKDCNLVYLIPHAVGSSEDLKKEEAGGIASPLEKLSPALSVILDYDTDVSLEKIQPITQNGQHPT

Structure (SMILES) | Ki [1] | Ki [2] | Ki [3] | Ki [4] | Ki [5] | Activity [6] | further results
COc1ccccc1N1CCN(Cc2cn3cc(C)cc(Br)c3n2)CC1 | 5.6 µM | 0.24 µM | 0.15 µM | 0.67 µM | 0.00099 µM | – | –
Fc1ccc(N2CCN(Cc3cn4ccncc4n3)CC2)cc1 | 15 µM | 64 µM | 68 µM | 42 µM | 0.5 µM | – | –
COc1ccccc1N1CCN(Cc2cn3cc(I)ccc3n2)CC1 | 6.4 µM | 0.073 µM | 0.072 µM | 0.6 µM | 0.00033 µM | 10% | EC50 [7]: 0.00052 µM
COc1ccccc1N1CCN(Cc2cn3cc(C)cc(-n4cccn4)c3n2)CC1 | 8.7 µM | 0.53 µM | 0.28 µM | 2.4 µM | 0.0016 µM | – | –
COc1ccccc1N1CCN(Cc2cn3cc(C)cc(C#N)c3n2)CC1 | 40 µM | 4.2 µM | 2.7 µM | 3.5 µM | 0.0013 µM | – | Selectivity ratio [11]: 2080; Selectivity ratio [12]: 3230
Cc1cccc(C(=O)NCN2CCN(c3ccccc3C#N)CC2)c1 | – | – | – | – | – | – | Selectivity ratio [17]: 8
Clc1ccc2nc(CN3CCN(c4ccc(Cl)c(Cl)c4)CC3)cn2n1 | 1.5 µM | 1.1 µM | 0.67 µM | 1.5 µM | 0.0013 µM | 0% | Ki [8]: 1.2 µM
Fc1ccc(N2CCN(Cc3cn4cccnc4n3)CC2)cc1 | 47 µM | 55 µM | 49 µM | 60 µM | 2.8 µM | – | –
Fc1ccc(N2CCN(Cc3cn4nc(Cl)ccc4n3)CC2)cc1 | 7 µM | 9.9 µM | 12 µM | 5.6 µM | 0.004 µM | – | –
N#Cc1ccc2[nH]c(CN3CCN(c4ccc(F)cc4)CC3)cc2c1 | 8.6 µM | – | – | – | – | – | –
N#Cc1ccc2[nH]c(CN3CCN(c4ccccc4)CC3)cc2c1 | 13 µM | – | – | – | – | – | –

Further lines, with some results ahead:

Ki [1] | Ki [2] | Ki [3] | Ki [4] | Ki [5] | Activity [6] | Structure (SMILES) | further results
7.1 µM | 0.13 µM | 0.14 µM | 0.8 µM | 0.00025 µM | 0% | COc1ccccc1N1CCN(Cc2cn3cc(Br)ccc3n2)CC1 | –
6.7 µM | 15 µM | 16 µM | 8.8 µM | 0.007 µM | 6% | Clc1ccc(N2CCN(Cc3cn4ccccc4n3)CC2)cc1 | EC50 [7]: 0.0018 µM; Ki [8]: 1.2 µM; EC50 [9]: 0.0026 µM; Activity [10]: 18%
6.4 µM | 0.21 µM | 0.1 µM | 2.1 µM | 0.0023 µM | – | COc1ccccc1N1CCN(Cc2cn3cc(C)cc(N4CCOCC4)c3n2)CC1 | –
7.7 µM | 0.096 µM | 0.079 µM | 1.4 µM | 0.0016 µM | 0% | COc1ccccc1N1CCN(Cc2cn3nc(Cl)ccc3n2)CC1 | Ki [8]: 3.4 µM
2.2 µM | 1.1 µM | 0.71 µM | 0.85 µM | 0.12 µM | – | Clc1ccc(N2CCN(Cc3cn4nc(N5CCCCC5)ccc4n3)CC2)cc1Cl | –
2.9 µM | 0.049 µM | 0.028 µM | 0.39 µM | 0.00084 µM | – | COc1ccccc1N1CCN(Cc2cn3cc(C)cc(-c4ccccc4)c3n2)CC1 | –
– | – | – | – | – | 46% | COc1ccccc1N1CCN(Cc2cn3ccccc3n2)CC1 | Activity [13]: 1.02; Activity [14]: 1.12; Ki [8]: 5.9 µM; Activity [10]: 57%; Activity [15]: 2.42; Activity [16]: 2.32
27 µM | 0.59 µM | 0.28 µM | 1 µM | 0.00094 µM | – | COc1ccccc1N1CCN(Cc2cn3c(-n4cccn4)cccc3n2)CC1 | –
2.3 µM | 3.2 µM | 2.7 µM | 1.7 µM | 0.0014 µM | 0% | Clc1ccc(N2CCN(Cc3cn4ccccc4n3)CC2)cc1Cl | Ki [8]: 1.2 µM
13 µM | 8 µM | 7.8 µM | 0.88 µM | 1.9 µM | – | CN1CCN(c2ccc3nc(CN4CCN(c5ccc(Cl)c(Cl)c5)CC4)cn3n2)CC1 | –
5.9 µM | 0.088 µM | 0.097 µM | 0.47 µM | 0.00053 µM | 0% | COc1ccccc1N1CCN(Cc2cn3cc(C)cc(I)c3n2)CC1 | –
8.4 µM | 21 µM | 19 µM | 3.1 µM | 0.044 µM | – | Fc1ccc(N2CCN(Cc3cn4ccccc4n3)CC2)cc1 | Selectivity ratio [18]: > 440; Selectivity ratio [11]: > 440; Selectivity ratio [12]: > 440; Selectivity ratio [19]: > 440; Ki [8]: 0.86 µM; Ki [20]: 0.26 µM
2.5 µM | 3.5 µM | 3.7 µM | 1 µM | 0.00099 µM | 0% | Clc1ccc(N2CCN(Cc3cn4cc(Br)ccc4n3)CC2)cc1Cl | Selectivity ratio [18]: > 440; Selectivity ratio [11]: > 440; Selectivity ratio [12]: > 440; Selectivity ratio [19]: > 440
5.5 µM | 12 µM | 8.2 µM | 7.7 µM | 0.002 µM | 0% | Clc1ccc(N2CCN(Cc3cn4nc(Cl)ccc4n3)CC2)cc1 | Ki [8]: 0.91 µM
